Calls of active or inactive are those of the source. No cut-off for these calls is given here.
Legend:
Monoglyceride lipase = target: T1, Monoglyceride lipase (Homo sapiens, UniProt Q99685); experiment: Inhibition of human recombinant MAGL using 4-nitrophenylacetate as substrate incubated for 30 mins by microplate reader analysis
T1 sequence (Q99685 whole entry): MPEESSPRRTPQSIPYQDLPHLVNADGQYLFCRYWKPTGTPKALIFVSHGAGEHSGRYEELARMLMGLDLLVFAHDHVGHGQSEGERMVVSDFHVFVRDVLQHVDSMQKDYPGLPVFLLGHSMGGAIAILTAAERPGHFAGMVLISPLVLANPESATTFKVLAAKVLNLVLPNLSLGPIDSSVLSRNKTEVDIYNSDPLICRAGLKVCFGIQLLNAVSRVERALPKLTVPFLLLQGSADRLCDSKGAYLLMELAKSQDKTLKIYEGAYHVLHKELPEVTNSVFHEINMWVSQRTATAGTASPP

[1] = target: Cannabinoid receptor 2 (Homo sapiens) (UniProt P34972); experiment: Displacement of [3H]CP55940 from human CB2 receptor at 10 uM incubated for 90 mins
Chain of Cannabinoid receptor 2 (Homo sapiens) (P34972 whole entry): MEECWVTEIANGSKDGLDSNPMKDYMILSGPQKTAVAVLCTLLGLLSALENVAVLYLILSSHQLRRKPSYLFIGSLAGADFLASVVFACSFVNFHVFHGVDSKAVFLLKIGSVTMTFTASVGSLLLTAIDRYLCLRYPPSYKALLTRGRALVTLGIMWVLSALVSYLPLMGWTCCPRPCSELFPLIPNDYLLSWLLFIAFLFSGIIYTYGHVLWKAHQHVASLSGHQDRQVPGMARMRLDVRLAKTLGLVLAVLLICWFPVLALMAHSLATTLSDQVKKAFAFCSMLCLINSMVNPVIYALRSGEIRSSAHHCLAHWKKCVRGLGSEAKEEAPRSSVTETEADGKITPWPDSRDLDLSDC
In short: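 Membranes expressing hCB1 or hCB2 in 50 mM Tris-HCl buffer, pH 7.4, with 2.5 mM EDTA, 5 mM MgCl2 and 0.5% fatty acid-free BSA. Incubated with compound (10 μM screening) or vehicle plus 0.5 nM [3H]CP55,940 for 90 min at 30 °C. Non-specific binding defined with 10 μM […]. GF/B filtration, ice-cold buffer washes, radioactivity counted. Two independent experiments in triplicate.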

[2] = target: T2, Monoglyceride lipase (Mus musculus) (UniProt O35678); experiment: Reversible inhibition of mouse brain MAGL at 10 uM incubated with compound for 25 mins by TAMRA-FP probe based SDS-PAGE analysis; type: tissue-based
T2 sequence (whole entry): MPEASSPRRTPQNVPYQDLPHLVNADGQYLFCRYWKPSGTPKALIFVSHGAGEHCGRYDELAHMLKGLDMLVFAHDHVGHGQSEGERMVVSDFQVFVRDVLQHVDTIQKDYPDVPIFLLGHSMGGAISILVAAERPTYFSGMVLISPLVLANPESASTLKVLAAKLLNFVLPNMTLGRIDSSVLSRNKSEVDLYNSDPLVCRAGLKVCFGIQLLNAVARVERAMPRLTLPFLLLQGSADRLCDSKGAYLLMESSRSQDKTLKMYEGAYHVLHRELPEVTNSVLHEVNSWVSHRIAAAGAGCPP
In short: (§1)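 Mouse brain membranes (2 mg/mL final, in PBS) preincubated 25 min at 25 °C with test compound (10 μM final) or DMSO vehicle. Controls: JZL-184, URB597 4 μM, WWL70 10 μM, THL, MAFP 5 μM. TAMRA-FP 125 nM final added for 5 min at 25 °C. Reaction stopped with Laemmli buffer, 3 min at 25 °C then 10 min at 90 °C. Separation by 10% SDS-PAGE, fluorescence scanning, three independent experiments.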

[3] = target: T3, Fatty-acid amide hydrolase 1 (Mus musculus) (UniProt O08914); experiment: Inhibition of mouse brain FAAH at 10 uM incubated with compound for 25 mins by TAMRA-FP probe based SDS-PAGE analysis; type: tissue-based; in short: as §1
T3 sequence (whole entry): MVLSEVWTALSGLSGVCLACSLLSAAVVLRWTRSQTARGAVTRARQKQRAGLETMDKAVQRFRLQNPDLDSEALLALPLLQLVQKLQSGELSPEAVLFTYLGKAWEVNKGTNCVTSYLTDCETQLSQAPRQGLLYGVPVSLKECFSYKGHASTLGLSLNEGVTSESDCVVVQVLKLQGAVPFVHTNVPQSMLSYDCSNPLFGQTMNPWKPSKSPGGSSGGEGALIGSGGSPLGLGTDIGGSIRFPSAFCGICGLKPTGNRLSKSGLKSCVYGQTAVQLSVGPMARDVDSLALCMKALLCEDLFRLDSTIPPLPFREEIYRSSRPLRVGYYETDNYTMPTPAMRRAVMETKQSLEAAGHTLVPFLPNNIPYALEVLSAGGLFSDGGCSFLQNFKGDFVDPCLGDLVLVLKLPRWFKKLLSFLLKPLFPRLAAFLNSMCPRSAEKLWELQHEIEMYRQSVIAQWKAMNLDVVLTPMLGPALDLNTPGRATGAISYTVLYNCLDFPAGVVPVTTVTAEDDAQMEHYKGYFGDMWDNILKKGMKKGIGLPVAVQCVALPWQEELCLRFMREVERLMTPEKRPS

[4] = target: T4, Lysophosphatidylserine lipase ABHD12 (Mus musculus) (UniProt Q99LR1); experiment: Inhibition of mouse brain ABHD12 at 10 uM incubated with compound for 25 mins by TAMRA-FP probe based SDS-PAGE analysis; type: tissue-based; in short: as §1
T4 sequence (whole entry): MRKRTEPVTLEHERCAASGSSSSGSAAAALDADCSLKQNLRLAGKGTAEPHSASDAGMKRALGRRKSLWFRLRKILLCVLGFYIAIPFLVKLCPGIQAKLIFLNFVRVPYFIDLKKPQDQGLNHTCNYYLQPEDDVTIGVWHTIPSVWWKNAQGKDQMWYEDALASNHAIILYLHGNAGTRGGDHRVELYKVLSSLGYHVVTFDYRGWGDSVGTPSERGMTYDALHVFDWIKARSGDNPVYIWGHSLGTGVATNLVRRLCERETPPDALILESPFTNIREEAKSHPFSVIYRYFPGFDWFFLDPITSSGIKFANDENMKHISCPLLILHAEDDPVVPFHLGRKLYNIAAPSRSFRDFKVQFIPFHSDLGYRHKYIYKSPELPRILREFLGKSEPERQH

[5] = target: T5, Fatty-acid amide hydrolase 1 (Homo sapiens) (UniProt O00519); experiment: Inhibition of FAAH in human U-937 cells at 10 uM preincubated with compound for 15 mins followed by 2-OG addition and measured after 15 mins by scintillation liquid counter analysis; type: cell-based; conditions: time 30.0 min
T5 sequence (whole entry): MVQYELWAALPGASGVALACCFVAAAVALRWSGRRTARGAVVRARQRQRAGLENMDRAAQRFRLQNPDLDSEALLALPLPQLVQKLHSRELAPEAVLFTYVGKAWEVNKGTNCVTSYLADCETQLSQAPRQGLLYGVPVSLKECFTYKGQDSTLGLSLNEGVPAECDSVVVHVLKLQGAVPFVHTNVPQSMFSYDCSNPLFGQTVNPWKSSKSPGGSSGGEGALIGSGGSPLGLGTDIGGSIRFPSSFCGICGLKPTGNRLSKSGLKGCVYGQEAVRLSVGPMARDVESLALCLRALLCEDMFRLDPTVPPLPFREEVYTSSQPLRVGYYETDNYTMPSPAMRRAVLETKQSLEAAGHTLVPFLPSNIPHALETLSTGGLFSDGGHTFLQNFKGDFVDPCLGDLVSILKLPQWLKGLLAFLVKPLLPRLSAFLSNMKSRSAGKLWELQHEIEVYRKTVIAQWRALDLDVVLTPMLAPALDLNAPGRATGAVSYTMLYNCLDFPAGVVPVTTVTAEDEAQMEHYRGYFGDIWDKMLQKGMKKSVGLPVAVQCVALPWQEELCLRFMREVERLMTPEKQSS

Row | SMILES | IC50 (Monoglyceride lipase) [nM] | Activity [1] | inhibition [2] | inhibition [3] | inhibition [4] | inhibition [5]
1 | O=C(c1cccc(O)c1)N1CCC(Cc2ccc(F)c(Sc3cc(C(F)(F)F)ccn3)c2)CC1 | 2.7 | inactive | Active | inactive | inactive | inactive
2 | O=C(c1cc(O)ccc1F)N1CCC(Cc2cccc(Sc3cc(C(F)(F)F)ccn3)c2)CC1 | 1.3 | inactive | Active | inactive | inactive | inactive
3 | O=C(c1cc(O)ccc1F)N1CCN(Cc2cccc(Sc3cc(C(F)(F)F)ccn3)c2)CC1 | 5.2 | inactive | Active | inactive | inactive | inactive
4 | O=C(c1cccc(O)c1)N1CCC(Cc2cccc(Sc3cc(C(F)(F)F)ccn3)c2)CC1 | 2.5 | inactive | Active | inactive | inactive | inactive

Source: ChEMBL document CHEMBL5532647, “Design, synthesis, ADME and biological evaluation of benzylpiperidine and benzylpiperazine derivatives as novel reversible monoacylglycerol lipase (MAGL) inhibitors” (Eur J Med Chem, 2024)
